Data from ChEMBL document CHEMBL1156775 (J Med Chem, 2010).

How the values were obtained:
Mu-type opioid receptor = Mu-type opioid receptor (Homo sapiens, UniProt P35372); test: Displacement of [3H]DAMGO from human mu opioid receptor expressed in CHO cells; type: cell-based
Homo sapiens [1] = organism: Homo sapiens; test: Selectivity ratio of Ki for human delta opioid receptor to Ki for human mu opioid receptor
[2] = molecular target: Kappa-type opioid receptor (Homo sapiens, UniProt P41145); test: Displacement of [3H]U69593 from human kappa opioid receptor expressed in CHO cells; type: cell-based
Kappa-type opioid receptor, sequence (P41145 whole entry): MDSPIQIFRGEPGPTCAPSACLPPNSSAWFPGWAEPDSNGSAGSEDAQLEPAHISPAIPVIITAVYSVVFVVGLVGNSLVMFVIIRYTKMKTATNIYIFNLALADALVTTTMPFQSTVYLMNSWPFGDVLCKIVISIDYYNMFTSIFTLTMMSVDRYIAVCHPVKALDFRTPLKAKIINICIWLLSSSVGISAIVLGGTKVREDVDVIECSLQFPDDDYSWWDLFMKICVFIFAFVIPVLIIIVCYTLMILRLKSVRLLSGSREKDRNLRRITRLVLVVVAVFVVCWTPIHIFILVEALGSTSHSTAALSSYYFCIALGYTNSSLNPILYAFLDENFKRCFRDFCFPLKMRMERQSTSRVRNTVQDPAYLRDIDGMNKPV

Homo sapiens [3] = organism: Homo sapiens; test: Selectivity ratio of Ki for human kappa opioid receptor to Ki for human mu opioid receptor
[4] = molecular target: Delta-type opioid receptor (Homo sapiens, UniProt P41143); test: Displacement of [3H]naltrindole from human delta opioid receptor expressed in CHO cells; type: cell-based
Delta-type opioid receptor, sequence (P41143 whole entry): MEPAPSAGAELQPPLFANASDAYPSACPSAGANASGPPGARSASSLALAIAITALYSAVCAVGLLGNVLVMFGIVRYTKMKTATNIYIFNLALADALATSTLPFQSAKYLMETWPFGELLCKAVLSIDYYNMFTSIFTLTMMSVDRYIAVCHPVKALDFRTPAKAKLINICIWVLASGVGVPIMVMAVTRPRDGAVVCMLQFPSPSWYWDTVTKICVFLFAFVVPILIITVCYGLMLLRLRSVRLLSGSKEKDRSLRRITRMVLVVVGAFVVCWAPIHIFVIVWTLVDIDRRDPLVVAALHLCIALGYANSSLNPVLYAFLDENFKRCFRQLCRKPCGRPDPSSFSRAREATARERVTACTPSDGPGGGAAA
In short: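 CHO cells stably expressing a single human opioid receptor were grown in DMEM with 10% FBS and penicillin/streptomycin at 37 °C in 5% CO2. Their membranes were incubated with radioligand and 12 concentrations of test compound at 25 °C in 50 mM Tris-HCl, pH 7.5.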

Mu-type opioid receptor, sequence (P35372 whole entry): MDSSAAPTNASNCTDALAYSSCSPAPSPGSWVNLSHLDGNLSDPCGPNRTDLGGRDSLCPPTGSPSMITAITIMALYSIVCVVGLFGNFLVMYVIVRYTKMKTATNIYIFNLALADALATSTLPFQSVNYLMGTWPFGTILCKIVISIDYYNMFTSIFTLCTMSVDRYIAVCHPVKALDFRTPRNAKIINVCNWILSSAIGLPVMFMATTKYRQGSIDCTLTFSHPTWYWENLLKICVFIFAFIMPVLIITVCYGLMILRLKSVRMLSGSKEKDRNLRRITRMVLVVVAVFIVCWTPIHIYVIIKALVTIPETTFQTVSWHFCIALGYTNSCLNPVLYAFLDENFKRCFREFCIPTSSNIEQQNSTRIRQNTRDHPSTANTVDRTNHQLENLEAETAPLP

In the case of CN1CC[C@]23CCCC[C@H]2[C@H]1Cc1ccc(OC(=O)Nc2ccc(I)cc2)cc13, the Ki (Mu-type opioid receptor) is reported as 0.34 nM, the Ratio Ki (Homo sapiens [1]) is reported as 4 and the Ki [2] is reported as 5.2 nM. For the same molecule, the Ratio Ki (Homo sapiens [3]) was 15 and the Ki [4] was 160 nM.

With Oc1cc2c(cc1C(O)CCCCC(O)c1cc3c(cc1O)[C@@]14CCCC[C@H]1[C@@H](C3)N(CC1CCC1)CC4)C[C@@H]1[C@@H]3CCCC[C@]23CCN1CC1CCC1 (mixture of isomers) the Ki (Mu-type opioid receptor) was 74 nM, the Ratio Ki (Homo sapiens [1]) was 24 and the Ki [2] was 67 nM. It also gave a Ratio Ki (Homo sapiens [3]) of 1 and a Ki [4] of 1600 nM.

Molecule COc1ccc(CN(Cc2ccc(OC)cc2)c2ccc3c(c2)[C@@]24CCCC[C@H]2[C@@H](C3)N(CC2CC2)CC4)cc1 has a Ki (Mu-type opioid receptor) of 2.5 nM, a Ratio Ki (Homo sapiens [1]) of 48 and a Ki [2] of 3.9 nM. The Ratio Ki (Homo sapiens [3]) was 2 and the Ki [4] was 120 nM.

For NCc1cc2c(cc1O)[C@@]13CCCC[C@H]1[C@@H](C2)N(CC1CCC1)CC3, the Ki (Mu-type opioid receptor) was 290 nM, the Ki [2] was 140 nM and the Ratio Ki (Homo sapiens [3]) was 0.5. For the same molecule, the Ki [4] was over 10000 nM.

Work on COc1ccc(Nc2ccc3c(c2)[C@@]24CCCC[C@H]2[C@@H](C3)N(CC2CC2)CC4)cc1 yielded a Ki (Mu-type opioid receptor) of 0.026 nM, a Ratio Ki (Homo sapiens [1]) of 65 and a Ki [2] of 0.03 nM. It also gave a Ratio Ki (Homo sapiens [3]) of 1 and a Ki [4] of 1.7 nM.

O=C(Nc1ccc(I)cc1)Nc1ccc2c(c1)[C@@]13CCCC[C@H]1[C@@H](C2)N(CC1CCC1)CC3 was tested, and the Ki (Mu-type opioid receptor) was 24 nM, the Ratio Ki (Homo sapiens [1]) was 4 and the Ki [2] was 28 nM. The Ratio Ki (Homo sapiens [3]) was 0.5 and the Ki [4] was 250 nM.

O=C(Nc1ccccc1)Nc1ccc2c(c1)[C@@]13CCCC[C@H]1[C@@H](C2)N(CC1CC1)CC3 was tested, and the Ki (Mu-type opioid receptor) was 3.9 nM, the Ratio Ki (Homo sapiens [1]) was 4 and the Ki [2] was 1.6 nM. For the same molecule, the Ratio Ki (Homo sapiens [3]) was 0.5 and the Ki [4] was 16 nM.

COc1ccc(Nc2ccc3c(c2)[C@@]24CCCC[C@H]2[C@@H](C3)N(CC2CCC2)CC4)cc1 gave a Ki (Mu-type opioid receptor) of 0.61 nM, a Ratio Ki (Homo sapiens [1]) of 3 and a Ki [2] of 0.59 nM. The Ratio Ki (Homo sapiens [3]) was 1 and the Ki [4] was 19 nM.

In the case of OCc1cc2c(cc1O)[C@@]13CCCC[C@H]1[C@@H](C2)N(CC1CCC1)CC3, the Ki (Mu-type opioid receptor) is reported as 360 nM, the Ki [2] is reported as 86 nM and the Ratio Ki (Homo sapiens [3]) is reported as 0.25. For the same molecule, the Ki [4] was over 10000 nM.

For O=C(Nc1ccc(I)cc1)Oc1ccc2c(c1)[C@@]13CCCC[C@H]1[C@@H](C2)N(CC1CCC1)CC3, the Ki (Mu-type opioid receptor) was 1.1 nM, the Ratio Ki (Homo sapiens [1]) was 68 and the Ki [2] was 0.99 nM. For the same molecule, the Ratio Ki (Homo sapiens [3]) was 1 and the Ki [4] was 67 nM.

In the case of c1ccc(Nc2ccc3c(c2)[C@@]24CCCC[C@H]2[C@@H](C3)N(CC2CCC2)CC4)cc1, the Ki (Mu-type opioid receptor) is reported as 1.7 nM, the Ratio Ki (Homo sapiens [1]) is reported as 2 and the Ki [2] is reported as 1.5 nM. For the same molecule, the Ratio Ki (Homo sapiens [3]) was 1 and the Ki [4] was 39 nM.

With Oc1cc2c(cc1CNCCCCNCc1cc3c(cc1O)[C@@]14CCCC[C@H]1[C@@H](C3)N(CC1CCC1)CC4)C[C@@H]1[C@@H]3CCCC[C@]23CCN1CC1CCC1 the Ki (Mu-type opioid receptor) was 6.8 nM, the Ratio Ki (Homo sapiens [1]) was 28 and the Ki [2] was 4.9 nM. For the same molecule, the Ratio Ki (Homo sapiens [3]) was 0.7 and the Ki [4] was 190 nM.

With O=C(Nc1ccc(I)cc1)Nc1ccc2c(c1)[C@@]13CCCC[C@H]1[C@@H](C2)N(CC1CC1)CC3 the Ki (Mu-type opioid receptor) was 23 nM, the Ratio Ki (Homo sapiens [1]) was 4 and the Ki [2] was 12 nM. The Ratio Ki (Homo sapiens [3]) was 0.5 and the Ki [4] was 94 nM.

Molecule Ic1ccc(CN(Cc2ccc(I)cc2)c2ccc3c(c2)[C@@]24CCCC[C@H]2[C@@H](C3)N(CC2CCC2)CC4)cc1 has a Ki (Mu-type opioid receptor) of 16 nM, a Ratio Ki (Homo sapiens [1]) of 60 and a Ki [2] of 16 nM. The Ratio Ki (Homo sapiens [3]) was 1 and the Ki [4] was 960 nM.

For CCCNCc1cc2c(cc1O)[C@@]13CCCC[C@H]1[C@@H](C2)N(CC1CCC1)CC3, the Ki (Mu-type opioid receptor) was 330 nM, the Ki [2] was 350 nM and the Ratio Ki (Homo sapiens [3]) was 1. The Ki [4] was over 10000 nM.

Molecule Oc1cc2c(cc1CNCCCCCCNCc1cc3c(cc1O)[C@@]14CCCC[C@H]1[C@@H](C3)N(CC1CCC1)CC4)C[C@@H]1[C@@H]3CCCC[C@]23CCN1CC1CCC1 has a Ki (Mu-type opioid receptor) of 76 nM, a Ratio Ki (Homo sapiens [1]) of 12 and a Ki [2] of 37 nM. It also gave a Ratio Ki (Homo sapiens [3]) of 0.5 and a Ki [4] of 850 nM.

In the case of O=C(Nc1ccc(I)cc1)Oc1ccc2c(c1)[C@@]13CCCC[C@H]1[C@@H](C2)N(CC1CC1)CC3, the Ki (Mu-type opioid receptor) is reported as 0.58 nM, the Ratio Ki (Homo sapiens [1]) is reported as 24 and the Ki [2] is reported as 0.6 nM. It also gave a Ratio Ki (Homo sapiens [3]) of 1 and a Ki [4] of 14.6 nM.

For Oc1cc2c(cc1C(O)CCCCCCCCCCC(O)c1cc3c(cc1O)[C@@]14CCCC[C@H]1[C@@H](C3)N(CC1CCC1)CC4)C[C@@H]1[C@@H]3CCCC[C@]23CCN1CC1CCC1 (mixture of isomers), the Ki (Mu-type opioid receptor) was 35 nM, the Ratio Ki (Homo sapiens [1]) was 24 and the Ki [2] was 31 nM. It also gave a Ratio Ki (Homo sapiens [3]) of 1 and a Ki [4] of 730 nM.

For c1ccc(Nc2ccc3c(c2)[C@@]24CCCC[C@H]2[C@@H](C3)N(CC2CC2)CC4)cc1, the Ki (Mu-type opioid receptor) was 0.08 nM, the Ratio Ki (Homo sapiens [1]) was 68 and the Ki [2] was 0.047 nM. The Ratio Ki (Homo sapiens [3]) was 0.5 and the Ki [4] was 5.4 nM.

CN1CC[C@]23CCCC[C@H]2[C@H]1Cc1ccc(NC(=O)Nc2ccccc2)cc13 was tested, and the Ki (Mu-type opioid receptor) was 11 nM, the Ratio Ki (Homo sapiens [1]) was 29 and the Ki [2] was 340 nM. The Ratio Ki (Homo sapiens [3]) was 31 and the Ki [4] was 320 nM.

In the case of CN1CC[C@]23CCCC[C@H]2[C@H]1Cc1cc(CNCc2ccccc2)c(O)cc13, the Ki (Mu-type opioid receptor) is reported as 190 nM, the Ki [2] is reported as 380 nM and the Ratio Ki (Homo sapiens [3]) is reported as 2. The Ki [4] was over 10000 nM.

With CCN(CCCCN(CC)Cc1cc2c(cc1O)[C@@]13CCCC[C@H]1[C@@H](C2)N(CC1CCC1)CC3)Cc1cc2c(cc1O)[C@@]13CCCC[C@H]1[C@@H](C2)N(CC1CCC1)CC3 the Ki (Mu-type opioid receptor) was 160 nM, the Ratio Ki (Homo sapiens [1]) was 7 and the Ki [2] was 44 nM. It also gave a Ratio Ki (Homo sapiens [3]) of 0.3 and a Ki [4] of 1100 nM.

For Oc1cc2c(cc1CNCCCCCCCCNCc1cc3c(cc1O)[C@@]14CCCC[C@H]1[C@@H](C3)N(CC1CCC1)CC4)C[C@@H]1[C@@H]3CCCC[C@]23CCN1CC1CCC1, the Ki (Mu-type opioid receptor) was 24 nM, the Ratio Ki (Homo sapiens [1]) was 42 and the Ki [2] was 40 nM. The Ratio Ki (Homo sapiens [3]) was 2 and the Ki [4] was 1000 nM.

For O/N=C\c1cc2c(cc1O)[C@@]13CCCC[C@H]1[C@@H](C2)N(CC1CCC1)CC3, the Ratio Ki (Homo sapiens [1]) was 47 and the Ratio Ki (Homo sapiens [3]) was 0.16.

Work on COc1ccc(CNc2ccc3c(c2)[C@@]24CCCC[C@H]2[C@@H](C3)N(CC2CC2)CC4)cc1 yielded a Ki (Mu-type opioid receptor) of 0.31 nM, a Ratio Ki (Homo sapiens [1]) of 65 and a Ki [2] of 0.51 nM. It also gave a Ratio Ki (Homo sapiens [3]) of 2 and a Ki [4] of 20 nM.

CCC(O)c1cc2c(cc1O)[C@@]13CCCC[C@H]1[C@@H](C2)N(CC1CCC1)CC3 (mixture of isomers) gave a Ki (Mu-type opioid receptor) of 180 nM, a Ki [2] of 72 nM and a Ratio Ki (Homo sapiens [3]) of 0.3. For the same molecule, the Ki [4] was over 10000 nM.

In the case of CCCCC(O)c1cc2c(cc1O)[C@@]13CCCC[C@H]1[C@@H](C2)N(CC1CCC1)CC3 (mixture of isomers), the Ki (Mu-type opioid receptor) is reported as 17 nM, the Ratio Ki (Homo sapiens [1]) is reported as 6 and the Ki [2] is reported as 13 nM. The Ratio Ki (Homo sapiens [3]) was 1 and the Ki [4] was 72 nM.

c1ccc(CNc2ccc3c(c2)[C@@]24CCCC[C@H]2[C@@H](C3)N(CC2CC2)CC4)cc1 gave a Ki (Mu-type opioid receptor) of 0.26 nM, a Ratio Ki (Homo sapiens [1]) of 112 and a Ki [2] of 0.34 nM. For the same molecule, the Ratio Ki (Homo sapiens [3]) was 1.4 and the Ki [4] was 29 nM.

CCN(CCCCCCN(CC)Cc1cc2c(cc1O)[C@@]13CCCC[C@H]1[C@@H](C2)N(CC1CCC1)CC3)Cc1cc2c(cc1O)[C@@]13CCCC[C@H]1[C@@H](C2)N(CC1CCC1)CC3 showed a Ki (Mu-type opioid receptor) of 64 nM, a Ratio Ki (Homo sapiens [1]) of 13 and a Ki [2] of 54 nM. The Ratio Ki (Homo sapiens [3]) was 1 and the Ki [4] was 710 nM.

With OCCCCCCCCCCC(O)c1cc2c(cc1O)[C@@]13CCCC[C@H]1[C@@H](C2)N(CC1CCC1)CC3 (mixture of isomers) the Ki (Mu-type opioid receptor) was 36 nM, the Ratio Ki (Homo sapiens [1]) was 23 and the Ki [2] was 26 nM. The Ratio Ki (Homo sapiens [3]) was 1 and the Ki [4] was 610 nM.

With O=C(CCCCC(=O)NCc1cc2c(cc1O)[C@@]13CCCC[C@H]1[C@@H](C2)N(CC1CCC1)CC3)NCc1cc2c(cc1O)[C@@]13CCCC[C@H]1[C@@H](C2)N(CC1CCC1)CC3 the Ki (Mu-type opioid receptor) was 36 nM, the Ratio Ki (Homo sapiens [1]) was 21 and the Ki [2] was 30 nM. It also gave a Ratio Ki (Homo sapiens [3]) of 1.

Work on CN1CC[C@]23CCCC[C@H]2[C@H]1Cc1cc2c(cc13)OCN(Cc1ccccc1)C2 yielded a Ki (Mu-type opioid receptor) of 110 nM, a Ki [2] of 310 nM and a Ratio Ki (Homo sapiens [3]) of 3. It also gave a Ki [4] of over 10000 nM.

For CN1CC[C@]23CCCC[C@H]2[C@H]1Cc1ccc(NC(=O)Nc2ccc(I)cc2)cc13, the Ki (Mu-type opioid receptor) was 17 nM, the Ratio Ki (Homo sapiens [1]) was 18 and the Ki [2] was 280 nM. The Ratio Ki (Homo sapiens [3]) was 16 and the Ki [4] was 300 nM.

With Ic1ccc(CNc2ccc3c(c2)[C@@]24CCCC[C@H]2[C@@H](C3)N(CC2CC2)CC4)cc1 the Ki (Mu-type opioid receptor) was 0.71 nM, the Ki [2] was 0.79 nM and the Ki [4] was 34 nM.

For c1ccc(CNc2ccc3c(c2)[C@@]24CCCC[C@H]2[C@@H](C3)N(CC2CCC2)CC4)cc1, the Ki (Mu-type opioid receptor) was 1.7 nM, the Ratio Ki (Homo sapiens [1]) was 76 and the Ki [2] was 2.8 nM. It also gave a Ratio Ki (Homo sapiens [3]) of 1.6 and a Ki [4] of 130 nM.

In the case of Ic1ccc(CNc2ccc3c(c2)[C@@]24CCCC[C@H]2[C@@H](C3)N(CC2CCC2)CC4)cc1, the Ki (Mu-type opioid receptor) is reported as 5.4 nM, the Ratio Ki (Homo sapiens [1]) is reported as 35 and the Ki [2] is reported as 5.8 nM. It also gave a Ratio Ki (Homo sapiens [3]) of 1.1 and a Ki [4] of 190 nM.
